Consider 89 compounds from PubChem BioAssay AID624204 (Sanford-Burnham Center for Chemical Genomics, 2012).

Among all 360,000 compounds or so, about 770 (0.21%) were called active.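 How the source made its calls: active means inhibition at least 30% at 10 µM, raw YFP signal under a set limit, fluorescence ratio 0.5 to 1.5; inactive means the rest.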 The list comes from a sample in which actives are over-represented; it also holds similar structures and randomly drawn compounds.

Sentrin-specific protease 1 (Homo sapiens), sequence (Q9P0U3 419-644 limits assumed): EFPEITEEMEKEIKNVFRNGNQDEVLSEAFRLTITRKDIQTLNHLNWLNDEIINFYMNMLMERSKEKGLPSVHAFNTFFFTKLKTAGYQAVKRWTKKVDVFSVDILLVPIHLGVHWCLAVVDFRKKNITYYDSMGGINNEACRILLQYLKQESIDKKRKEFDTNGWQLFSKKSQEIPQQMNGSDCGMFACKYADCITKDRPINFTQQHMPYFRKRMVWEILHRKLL

This test has as its target Sentrin-specific protease 1 (Homo sapiens) (UniProt Q9P0U3). Description: human SENP1 catalytic domain inhibitors, primary screen, biochemical, FRET, uHTS (AID 624204).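 Further: 0% = enzyme with DMSO and 100% = no enzyme wells.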 To be noted: recombinant SENP1 catalytic domain, CyPet-SUMO1-YPet FRET cleavage; at 10 µM; stronger effect = higher value. Summed up: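 Material – human SENP1 catalytic domain · Input – SENP1 enzyme, 20 pM final · Compound dosing – single concentration of 10 µM compound, 0.5% DMSO final · Timing – enzyme reaction for 50 min at room temperature, dark · Measured by – FRET fluorescence in CFP and YFP emission channels · Control set – no-enzyme wells low, DMSO-plus-enzyme wells high control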
Consider `Cc1ccc(-c2c(N)nc3ncccn23)cc1`, for which the inhibition is -17.5% (inactive).
Turning to `CCOC(=O)N1CCC(O)(c2cc(C)c(C)cc2C)CC1`, the inhibition is 0.28% (inactive).
Consider `Cn1c(-c2sc3cc(C(F)(F)F)cnc3c2-c2ccccc2)n[nH]c1=S`, for which the inhibition was 31.9% (active).
Consider `Cc1ccc(S(=O)(=O)n2cccc2CO)cc1`, for which the inhibition was -0.0494% (inactive).
Regarding `Cc1ccc(F)c(NC(=O)CCc2ccccc2)c1`, the inhibition is -0.0761% (inactive).
Turning to `COc1ccccc1-c1nnc(NC(=O)c2cccc(N3C(=O)CCC3=O)c2)o1`, the inhibition was 1.37% (inactive).
Consider `Cc1cccc(N(C(=O)Cc2cccs2)C(C(=O)NCc2ccco2)c2ccncc2)c1` (centres undefined), for which the inhibition was -0.142% (inactive).
Regarding `CC(C)c1ccc(S(=O)(=O)N2CCC3(CC2)OCCO3)cc1`, the inhibition was -0.675% (inactive).
With `CCN(CC(=O)Nc1cc(Cl)ccc1C)C(=O)CSCc1ccc(C)cc1`, the inhibition is 1.09% (inactive).
The value for `N/C(=N\OC(=O)c1ccc2c(c1)OCO2)c1ccc(Br)cc1` was 2.72% (inactive).
With `COC(=O)C(C)N=Cc1ccccc1` (centres undefined), the inhibition was 3.52% (inactive).
Turning to `CC(C)n1cnc2c(NCc3ccccc3)cc(OCC3CCN(C)CC3)cc21`, the inhibition is -28.3% (inactive).
The value for `COc1ccc(-n2nc(C(=O)NCC(=O)N3CCCCCC3)c3ccccc3c2=O)cc1Cl` was -0.802% (inactive).
As to `O=C(NC(=O)c1ccccc1)Nc1ccccc1O`, the inhibition was 31.8% (active).
Consider `O=C1C2C3C=CC(C4CC34)C2C(=O)N1/N=C/c1ccc(-c2ccccc2[N+](=O)[O-])o1` (centres undefined), for which the inhibition was -25.8% (inactive).
The value for `O=C(Cn1cnc2ccccc21)Nc1ccccc1-c1ccccc1` was 2.05% (inactive).
The value for `Cc1ccc2c(c1)nnc1nnc(SCC(=O)O)n12` was 73% (active).
Regarding `O=C(CC1CCCCC1)Nc1c2c(nn1-c1ccc(F)cc1)CS(=O)(=O)C2`, the inhibition is -0.662% (inactive).
In the case of `Cn1cc(/C=C/C(=O)N2CCCC(C(=O)c3ccc(C(F)(F)F)cc3)C2)cn1` (centres undefined), the inhibition was 0.414% (inactive).
As for `COc1ccc(N2C(=O)CC(N3CCC(C(N)=O)CC3)C2=O)cc1` (centres undefined), the inhibition was -0.137% (inactive).
Regarding `Cc1ccc(C(=O)N/N=C\c2cc(Br)c(Br)o2)cn1`, the inhibition is 41.1% (active).
On to `CC(C)(C)OC(=O)C[C@@H]1C/C=C\C[C@@H](CC(=O)N[C@@H](CO)Cc2ccccc2)C(=O)N2CCC[C@H]2COC1=O`, for which the inhibition is 1.24% (inactive).
Regarding `O=C(CNC(=O)N1CC(=O)Nc2ccccc21)Nc1ccc(Br)cc1F`, the inhibition was -5.9% (inactive).
As to `O=C(O)c1cc(S(=O)(=O)N2CCCCCC2)c(Cl)cc1Cl`, the inhibition is -0.414% (inactive).
The value for `COc1cccc(COC(=O)C2CCN(S(=O)(=O)c3cccs3)CC2)c1OC` was -0.283% (inactive); that for `O=C(CN1CCN(S(=O)(=O)c2ccc(Br)cc2)CC1)Nc1ccccc1C(=O)c1ccccc1` was 0.864% (inactive); that for `COc1cccc(CNC(=O)C2CCCN(S(=O)(=O)N3CC(C)CC(C)C3)C2)c1` (centres undefined) was -0.397% (inactive).
Consider `Cc1nn2c(c1-c1ccccc1)N=C(c1ccco1)CC2c1ccccc1` (centres undefined), for which the inhibition is 38.7% (active).
With `CCOc1ccc(N(CC(=O)Nc2cccc(OC)c2)S(C)(=O)=O)cc1`, the inhibition is -0.216% (inactive).
Regarding `CC(C)Oc1ccc(C(CC(=O)N2CCOCC2)C(C)C)cc1` (centres undefined), the inhibition is 1.52% (inactive).
The result for `CC(C)=CCN1CCN(Cc2cc3ccccc3[nH]2)CC1CCO` (centres undefined) reads -16.2% (inactive).
For the compound `COC(CNC(=O)Cn1ncc2ccsc2c1=O)OC`, the inhibition is 2.87% (inactive).
As to `COc1ccc(NC(=O)CN(C)C(=O)Cc2coc3cc(C)c(C)cc23)cc1`, the inhibition was -6.79% (inactive).
Turning to `COC(=O)c1ccc(NC(=O)CSc2nncn2-c2cccnc2)cc1`, the inhibition is -5.21% (inactive).
With `CCCCN(C(=O)CSCC(=O)Nc1ccc(OC)cc1)c1c(N)n(CCC)c(=O)[nH]c1=O`, the inhibition is -2.42% (inactive).
In the case of `Cc1ccc(CN2CCN(Cc3cccc(C)n3)CC2CCO)cc1` (centres undefined), the inhibition was -3.82% (inactive).
The result for `O=C(c1cccs1)N(Cc1cc2ccccc2[nH]c1=O)CC1CCCO1` (centres undefined) reads 0.621% (inactive).
In the case of `O=C(CCN1C(=O)/C(=C/c2cccs2)SC1=S)NNC(=O)c1cccc(O)c1`, the inhibition is 72.7% (active).
Regarding `CCOc1cc(/C=C2\SC(N3CCCCC3)=NC2=O)ccc1O`, the inhibition is 56.6% (active).
The result for `CC1CCN(C2=NC(=O)/C(=C/c3cn[nH]c3-c3ccccc3)S2)CC1` reads -1.05% (inactive); that for `CC(C)NC(=O)C1(C)CCCCCN1C(=O)c1ccc(-c2ccccc2)cc1` (centres undefined), 0.518% (inactive).
In the case of `Cc1ccc(Nc2ccccc2N)cc1`, the inhibition is 54.5% (active).
Take `O=C(CCNS(=O)(=O)c1cccs1)N1CCN(c2ccc(F)cc2)CC1`: the inhibition was 7.35% (inactive).
The value for `CC(=O)Nc1ccc(Sc2ccccc2C(=O)N2CCCC2)cn1` was 0.55% (inactive).
Regarding `O=C1C=C(c2cccc(Cl)c2)C[C@@H](c2ccc(F)cc2)C1`, the inhibition was 1.33% (inactive).
Regarding `CCn1nnnc1SCC(=O)c1ccc(C)cc1C`, the inhibition is 1.48% (inactive).
For the compound `O=C(COC(=O)/C=C/c1ccc(Br)o1)Nc1cccc(S(=O)(=O)N2CCOCC2)c1`, the inhibition was -7.92% (inactive).
With `Nn1c(Cc2cccc3ccccc23)nnc1SCC(=O)N1CC(=O)Nc2ccccc21`, the inhibition is 3.32% (inactive).
Consider `CCC1CCCCN1CCNC(=O)c1[nH]c(C)c(C(C)=O)c1C` (centres undefined), for which the inhibition was -5.33% (inactive).
Regarding `CCOC(=O)[C@H]1[C@H]2COc3ccc(Cl)cc3[C@@H]2N2C(=O)c3cc(C)ccc3NC(=O)[C@@]12C`, the inhibition was 1.07% (inactive).
On to `CC(=O)N1CCOc2ccc(S(=O)(=O)N3CCN(c4cccc(C(F)(F)F)c4)CC3)cc21`, for which the inhibition was 2.33% (inactive).
The value for `O=C1/C(=C/c2coc3ccc(O)cc3c2=O)SC(=S)N1c1ccccc1` was 46.8% (active); that for `CCOC(=O)/C(=N\Nc1cc(Cl)ccc1Cl)N1CCN(C)CC1` was 0.895% (inactive).
For `CC(=O)c1cccc(-c2cnc3c(NC=O)cc(-c4ccc(N(C)C)cc4)cn23)c1`, the inhibition is 50% (active).
Take `O=C(N/N=C/c1ccc(Br)o1)c1cncc(Br)c1`: the inhibition is 0.704% (inactive).
For the compound `CC(C)(C)c1cc(NC(=O)NN2CCOCC2)nn1-c1c(Cl)cc(Cl)cc1Cl`, the inhibition is 2.79% (inactive).
The result for `CN(C)c1ccc(Nc2c3c4c(cccc4n(C)c2=O)C(=O)c2ccccc2-3)cc1` reads 60.4% (active); that for `Cn1c(-c2sccc2OCc2cccc(C(F)(F)F)c2)n[nH]c1=S`, 2.98% (inactive); that for `Cc1ccc2c(c1)N(C(=O)CCC(=O)N1CCc3ccccc3C1)CCO2`, 1.45% (inactive).
The result for `CC(CC(=O)C1C(C)C=CCC1(C)C)NNC(N)=O` (centres undefined) reads 1.56% (inactive); that for `C[C@@H]1C[C@@H]2O[C@H]2/C=C\C=C\C(=O)Cc2c(Cl)c(O)cc(O)c2C(=O)O1`, -2.26% (inactive).
The result for `CN(C)CCN(Cc1ccccc1)S(=O)(=O)c1csc(C(N)=O)c1` reads 3.33% (inactive); that for `Cc1cccc(Nc2nnc(SCC(=O)c3c(N)n(C4CC4)c(=O)[nH]c3=O)s2)c1C`, 1.61% (inactive).
Turning to `CCCC1OC23CCCCC2C(C#N)(C#N)C1(C#N)C(=N)O3` (centres undefined), the inhibition is -28.3% (inactive).
Turning to `Cc1cccc(C)c1Nc1c(-c2ccccc2O)nc2ncccn12`, the inhibition was 32.1% (active).
On to `Cc1nc2nc(C)c(CCC(=O)N3CCN(c4ccccc4)CC3)c(C)n2n1`, for which the inhibition was 0.72% (inactive).
For the compound `CCN(CC)c1ccc(S(=O)(=O)N2CCOCC2)cc1NC(=O)CSc1cccc[n+]1[O-]`, the inhibition was 3.85% (inactive).
Consider `CCOC(=O)CCC(=O)OCC(=O)NC(C)C1CC2CCC1C2` (centres undefined), for which the inhibition is 2.09% (inactive).
With `O=C1CC[C@@H]2CC3(C[C@@H]4CCN1[C@H]24)Nc1cc([N+](=O)[O-])ccc1NC3=NC1CCCCC1` (some centres undefined), the inhibition is 51% (active).
Take `O=C(O)c1cc2ccccc2c(=O)s1`: the inhibition was 2.49% (inactive).
In the case of `COc1ccc(-c2c(C#N)cnc(C)c2C)c(O)c1OC`, the inhibition is 0.472% (inactive).
The value for `O=C1CCC[C@@H]2CC(N3CCCCC3)C[C@@H]3CCN1[C@H]23` (some centres undefined) was -1.06% (inactive); that for `O=C(NC(=S)Nc1cccc2c(O)cccc12)c1cccc(Br)c1` was -10.5% (inactive); that for `O=C1C=C(c2cccc(Cl)c2O)C[C@@H](c2ccc(F)cc2)C1` was 54.2% (active).
With `COc1ccc(S(=O)(=O)N2CCOC2CNC(=O)C(=O)NCc2ccc(F)cc2)cc1` (centres undefined), the inhibition is 0.939% (inactive).
As to `O=C(CNC(=O)c1ccc(Cl)cc1Cl)NCC(=O)Nc1ccccc1N1CCOCC1`, the inhibition was 4.8% (inactive).
On to `CC(=O)NCC(=O)N1CCC(n2nccc2NC(=O)CCCc2ccccc2)CC1`, for which the inhibition is 0.687% (inactive).
The result for `NS(=O)(=O)c1ccc(NC(=O)COC(=O)c2c3c(nc4ccccc24)/C(=C\c2ccc4c(c2)OCO4)CCC3)cc1` reads -24.4% (inactive); that for `CN1CCN(/N=C/c2ccc(-c3ccc([N+](=O)[O-])cc3)o2)CC1`, 58.4% (active); that for `CCN(C(=O)CSc1nnc2ccccn12)C1CCS(=O)(=O)C1` (centres undefined), 0.95% (inactive).
The result for `Cc1cc(=O)cc(C)n1-c1ccc(Cl)c(Cl)c1` reads 2.24% (inactive).
As for `O=S(=O)(c1ccc(F)cc1)N1CCN(C(=S)NC2CCCC2)CC1`, the inhibition is 2.06% (inactive).
Turning to `Cc1ccc(SC(=O)COc2ccc(C)c(C)c2)cc1`, the inhibition is 4.05% (inactive).
Take `Cc1cccc(C)c1NC(=O)C(c1cccc2ccccc12)n1c(=O)c(-c2ccco2)nc2ccccc21` (centres undefined): the inhibition is -49.2% (inactive).
As for `CS(=O)(=O)Nc1ccccc1N=C(c1ccccc1)c1ccccc1`, the inhibition was 1.89% (inactive).
Consider `COc1ccccc1C1=CC(=O)C[C@H](c2ccc(F)cc2)C1`, for which the inhibition was 3.3% (inactive).
With `CCOc1cc(/C=C2\SC(N3CCCC(C)C3)=NC2=O)ccc1O` (centres undefined), the inhibition is 58.5% (active).
In the case of `CCCCn1c(-c2cccc(C)c2)nc2cc3[nH]c(=O)c(C(C)C)nc3cc21`, the inhibition was -46.9% (inactive).
Regarding `Brc1cc(/C=N/n2cnnc2)oc1Br`, the inhibition was 2.85% (inactive).

The inhibition is the change of the read-out against control, counted positive when it falls.
